Measured values: ChEMBL document CHEMBL1127413, “Cephem sulfones as inactivators of human leukocyte elastase. 5. 7 alpha-Methoxy- and 7 alpha-chloro-1,1-dioxocephem 4-ketones” (J Med Chem, 1994)

Key:
[1] = Chemical stability (T1/2 at pH 7.4); assay type: physicochemical; conditions: buffer
Neutrophil elastase = biological target: T1, Neutrophil elastase (Homo sapiens, UniProt P08246); assay: Inhibition constant (steady state) against Human Leukocyte Elastase (HLE)
T1 sequence (P08246 whole entry): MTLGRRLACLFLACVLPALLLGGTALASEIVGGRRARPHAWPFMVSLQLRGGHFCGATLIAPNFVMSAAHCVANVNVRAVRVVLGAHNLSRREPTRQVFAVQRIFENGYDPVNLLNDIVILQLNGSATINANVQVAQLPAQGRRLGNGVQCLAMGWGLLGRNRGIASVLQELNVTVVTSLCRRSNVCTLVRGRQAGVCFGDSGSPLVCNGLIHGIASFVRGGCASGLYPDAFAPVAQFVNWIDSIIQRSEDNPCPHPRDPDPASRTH
Outline: (§1)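 HLE from human sputum, active-site titrated with MeO-Suc-Ala-Ala-Pro-Val-CH2Cl; 1–3 nM active enzyme. […] Substrate and inhibitor concentrations varied to derive kon and Ki(ss).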

[2] = biological target: T2, Neutrophil elastase (Homo sapiens) (UniProt P08246); assay: Tested for the rate constant against Human Leukocyte Elastase (HLE) inactivation; outline: as §1
T2 sequence (whole entry): T1 sequence (P08246 whole entry)

[3] = biological target: T2, Neutrophil elastase (Homo sapiens); assay: Tested for inhibition of Human Leukocyte Elastase (HLE) in living polymorphonuclear leukocytes; assay type: cell-based; parameters: scale not given: the % may be the effect or the level left
Outline: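 Human PMNs from citrated venous blood, 5 × 10^6 cells/mL, exposed to inhibitor (10 μg per mL, in DMSO) for 15 min at 37 °C, then washed three times. Stimulated with cytochalasin B for 5 min, then fMLP for 15 min. Supernatant elastase assayed with N-acetyl-Ala-Ala-Pro-Ala-7-(4-methyl)coumarylamide, 6 h at 25 °C, fluorescence read; DMSO-only controls.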

Row | SMILES | half-life [1] [h] | Ki ss (Neutrophil elastase) [nM] | k on [2] [M⁻¹ s⁻¹] | Activity [3] [%]
1 | CO[C@H]1C(=O)N2C(C(=O)N3CCCC3)=C(CSc3nc(=O)c(=O)[nH]n3C)CS(=O)(=O)C12 (some centres not stated) | 25 | 75 |  | 
2 | CC(=O)OCC1=C(C(=O)C(C)(C)C)N2C(=O)[C@H](Cl)C2S(=O)(=O)C1 (some centres not stated) | 3.9 | 4 |  | 
3 | CO[C@H]1C(=O)N2C(C(=O)C(C)(C)C)=C(C)[C@@H](Sc3nc(=O)c(=O)[nH]n3C)S(=O)(=O)C12 (some centres not stated) | 21 | 26 |  | 
4 | CO[C@H]1C(=O)N2C(C(=O)c3ccccc3)=C(CSc3nnnn3C)CS(=O)(=O)C12 (some centres not stated) | 17 | 110 |  | 
5 | CO[C@H]1C(=O)N2C(C(=O)c3ccccc3)=C(C)[C@@H](Sc3nnnn3C)S(=O)(=O)C12 (some centres not stated) | 200 | 1400 |  | 
6 | CO[C@H]1C(=O)N2C(C(=O)C(C)(C)C)=C(C)[C@@H](Sc3nnnn3C)S(=O)(=O)C12 (some centres not stated) | 18 | 8 |  | 
7 | CO[C@H]1C(=O)N2C(C(=O)c3ccccc3)=C(C)CS(=O)(=O)C12 (some centres not stated) | 26 | 2700 |  | 
8 | CC1=C(C(=O)C(C)(C)C)N2C(=O)[C@H](Cl)C2S(=O)(=O)C1 (some centres not stated) | 5.6 | 380 |  | 
9 | CC1=C(C(=O)c2ccccc2)N2C(=O)[C@H](Cl)C2S(=O)(=O)C1 (some centres not stated) | 2.3 | 130 |  | 
10 | CO[C@H]1C(=O)N2C(C(=O)N3CCC[C@H]3C(=O)O)=C(COC(C)=O)CS(=O)(=O)C12 (some centres not stated) | 18 | 200 | 1800 | 
11 | CC(=O)OCC1=C(C(=O)Cc2ccccc2)N2C(=O)[C@H](Cl)C2S(=O)(=O)C1 (some centres not stated) | 0.2 | 100 |  | 
12 | CO[C@H]1C(=O)N2C(C(=O)C(C)(C)C)=C(CSc3nnnn3C)CS(=O)(=O)C12 (some centres not stated) | 24 | 34 |  | 
13 | CCC(=O)C1=C(COC(C)=O)CS(=O)(=O)C2[C@@H](Cl)C(=O)N12 (some centres not stated) | 1.1 | 11 |  | 
14 | CO[C@H]1C(=O)N2C(C(=O)OC(C)(C)C)=C(CSc3ccccn3)CS(=O)(=O)C12 (some centres not stated) | 5.1 | 100 |  | 
15 | CO[C@H]1C(=O)N2C(C(=O)C(C)(C)C)=C(COC(C)=O)[C@@H](Sc3nnnn3C)S(=O)(=O)C12 (some centres not stated) | 10 | 6 |  | 
16 | COCC1=C(C(=O)C(C)(C)C)N2C(=O)[C@H](Cl)C2S(=O)(=O)C1 (some centres not stated) | 6.9 | 170 |  | 
17 | CO[C@H]1C(=O)N2C(C(=O)C(C)(C)C)=C(C)[C@@H](OC(=O)C(C)(C)C)S(=O)(=O)C12 (some centres not stated) | 54 | < 2 |  | 
18 | CO[C@H]1C(=O)N2C(C(=O)C(C)(C)C)=C(C)CS(=O)(=O)C12 (some centres not stated) | 106 | 1300 |  | 
19 | CO[C@H]1C(=O)N2C(C(=O)C(C)(C)C)=C(C)[C@@H](Sc3nnc(C)s3)S(=O)(=O)C12 (some centres not stated) | 27 | 12 |  | 
20 | CO[C@H]1C(=O)N2C(C(=O)SCC(NC(=O)OC(C)(C)C)C(=O)OC(c3ccccc3)c3ccccc3)=C(CSc3nnnn3C)CS(=O)(=O)[C@H]12 (some centres not stated) |  |  |  | 8
21 | Cn1nnnc1SCC1=C(C(=O)C(C)(C)C)N2C(=O)[C@H](Cl)C2S(=O)(=O)C1 (some centres not stated) | 3 | 7 |  | 
22 | CO[C@H]1C(=O)N2C(C(=O)C(C)(C)C)=C(C)[C@@H](OC(=O)CCC(=O)c3ccccc3)S(=O)(=O)C12 (some centres not stated) | 13 | < 2 |  | 

Row | SMILES | half-life [1] [h] | Ki ss (Neutrophil elastase) [nM] | k on [2] [M⁻¹ s⁻¹] | Activity [3] [%]
23 | CC(=O)OCC1=C(C(=O)c2ccccc2)N2C(=O)[C@H](Cl)C2S(=O)(=O)C1 (some centres not stated) | 1.5 | 12 |  | 
24 | CO[C@H]1C(=O)N2C(C(=O)OC(C)(C)C)=C(C)[C@@H](Sc3ccccn3)S(=O)(=O)C12 (some centres not stated) | 4.1 | 180 |  | 
25 | CC1=C(C(=O)C(C)(C)C)N2C(=O)[C@H](Cl)C2S(=O)(=O)[C@@H]1Sc1nnnn1C (some centres not stated) | 3.2 | 300 |  | 
26 | CC(=O)CCC1=C(COC(C)=O)CS(=O)(=O)C2[C@@H](Cl)C(=O)N12 (some centres not stated) | 10 |  |  | 
27 | CO[C@H]1C(=O)N2C(C(=O)C(C)(C)C)=C(CSc3nnnn3C)[C@@H](OC(=O)c3ccccc3)S(=O)(=O)C12 (some centres not stated) | 0.7 | < 2 |  | 
28 | CO[C@H]1C(=O)N2C(C(=O)C(C)(C)C)=C(C)[C@@H](OC=O)S(=O)(=O)C12 (some centres not stated) | < 0.5 | 600 |  | 
29 | CO[C@H]1C(=O)N2C(C(=O)c3ccccc3)=C(CSc3nnnn3C)[C@@H](Sc3nnnn3C)S(=O)(=O)C12 (some centres not stated) | 1400 | 55 |  | 
30 | CO[C@H]1C(=O)N2C(C(=O)OC(C)(C)C)=C(CSc3nnnn3C)CS(=O)(=O)C12 (some centres not stated) | 3.8 | 13 |  | 
31 | CO[C@H]1C(=O)N2C(C(=O)C(C)(C)C)=C(C)[C@@H](OC(C)=O)S(=O)(=O)C12 (some centres not stated) | 6.3 | 4 |  | 
32 | CO[C@H]1C(=O)N2C(C(=O)C(C)(C)C)=C(C)[C@@H](OC(=O)c3ccc(CSc4nc(=O)c(=O)[nH]n4C)cc3)S(=O)(=O)C12 (some centres not stated) | 7.5 | 2 |  | 
33 | CO[C@H]1C(=O)N2C(C(=O)C(C)(C)C)=C(C)[C@@H](Sc3ccccn3)S(=O)(=O)C12 (some centres not stated) | 24 | 10 |  | 
34 | CO[C@H]1C(=O)N2C(C(=O)C(C)(C)C)=C(C)[C@@H](OC(=O)c3ccccc3)S(=O)(=O)C12 (some centres not stated) | 24 | < 2 |  | 
35 | CO[C@H]1C(=O)N2C(C(=O)C(C)(C)C)=C(CSc3ccccn3)CS(=O)(=O)C12 (some centres not stated) | 28 | 12 |  | 
36 | CO[C@H]1C(=O)N2C(C(=O)C(C)(C)C)=C(CSc3nnnn3C)[C@@H](Sc3nnnn3C)S(=O)(=O)C12 (some centres not stated) | 31 | 93 |  | 
37 | CO[C@H]1C(=O)N2C(C(=O)C(C)(C)C)=C(COC(C)=O)CS(=O)(=O)C12 (some centres not stated) | 14 | 11 |  | 
38 | COC(=O)C1=C(COC(C)=O)CS(=O)(=O)C2[C@@H](Cl)C(=O)N12 (some centres not stated) | 0.9 | 12 |  | 
39 | CO[C@H]1C(=O)N2C(C(=O)C(C)(C)C)=C(C)[C@@H](OC(=O)c3ccc4ccccc4c3)S(=O)(=O)C12 (some centres not stated) | 33 | < 2 |  | 
40 | CO[C@H]1C(=O)N2C(C(=O)C(C)(C)C)=C(C)[C@@H](S(=O)(=O)c3ccccc3)S(=O)(=O)C12 (some centres not stated) | 10 | 20 |  | 
41 | CO[C@H]1C(=O)N2C(C(=O)C(C)(C)C)=C(COC(=O)c3ccccc3)[C@@H](OC(=O)c3ccccc3)S(=O)(=O)C12 (some centres not stated) | 1.2 | < 2 |  | 
42 | CC(=O)OCC1=C(C(=O)C(C)(C)C)N2C(=O)[C@H](Cl)C2S(=O)(=O)[C@@H]1Sc1nnnn1C (some centres not stated) | 1.8 | 140 |  | 
43 | CO[C@H]1C(=O)N2C(C(=O)C(C)(C)C)=C(CSc3nc(=O)c(=O)[nH]n3C)CS(=O)(=O)C12 (some centres not stated) | 16 | 27 |  | 
44 | CC1=C(C(=O)c2ccccc2)N2C(=O)[C@H](Cl)C2S(=O)(=O)[C@@H]1Sc1nnnn1C (some centres not stated) | 4.1 | 270 |  | 
